Results as given in publication PMC9350903 (ACS chemical neuroscience, 2021).
pIC50, pKd: −log10 of the molar value. Values joined by “and” are separate entries in the source; they are usually repeats but may differ in a detail not shown here. Equal values may be shown once.

Legend:
[1] = system: TrkA; details: cited from earlier work
[2] = target: NAV 1.5 sodium-gated channel (Homo sapiens, UniProt Q14524); experiment: Eurofins DiscoverX SAFETYscan CNS safety panel
[3] = system: Axl; details: cited from earlier work
[4] = system: IRKβ; details: cited from earlier work
[5] = system: Flt-3; details: cited from earlier work
[6] = target: Tyrosine protein kinase LCK (Homo sapiens, UniProt P06239); experiment: Eurofins DiscoverX SAFETYscan CNS safety panel
Chain of Tyrosine protein kinase LCK (P06239 whole entry): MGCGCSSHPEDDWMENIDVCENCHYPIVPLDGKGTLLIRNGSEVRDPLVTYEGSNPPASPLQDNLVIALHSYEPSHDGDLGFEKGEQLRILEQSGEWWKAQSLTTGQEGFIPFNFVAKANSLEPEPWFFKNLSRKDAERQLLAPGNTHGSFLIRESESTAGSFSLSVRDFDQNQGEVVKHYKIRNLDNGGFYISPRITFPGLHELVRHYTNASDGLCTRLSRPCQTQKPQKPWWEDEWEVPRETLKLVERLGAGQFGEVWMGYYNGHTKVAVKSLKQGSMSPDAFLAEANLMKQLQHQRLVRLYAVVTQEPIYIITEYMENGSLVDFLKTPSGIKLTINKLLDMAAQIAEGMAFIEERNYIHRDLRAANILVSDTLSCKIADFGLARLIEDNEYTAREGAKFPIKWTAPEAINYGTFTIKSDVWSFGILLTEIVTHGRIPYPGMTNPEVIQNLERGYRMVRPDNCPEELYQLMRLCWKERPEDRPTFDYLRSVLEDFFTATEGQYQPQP

[7] = target: 403 known kinases; experiment: scanMAX KINOMEscan profile; assay type: binding; details: 10 μM unlabeled CPPC; number of kinases hit of number tested
How it was run: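 Outsourced scanMAX KINOMEscan competition-binding profile of 403 kinases. Unlabeled test compound was tested at 10 μM, and kinases with off-target binding were identified.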

[8] = system: Kit; details: cited from earlier work
[9] = target: T1, CSF-1R (Rattus norvegicus, UniProt Q00495); experiment: [^3H]CPPC autoradiography in intrastriatal LPS rat brain tissues; assay type: binding; details: for inhibition of [^3H]CPPC binding: 10 μM competitor
T1 sequence (Q00495 20-978): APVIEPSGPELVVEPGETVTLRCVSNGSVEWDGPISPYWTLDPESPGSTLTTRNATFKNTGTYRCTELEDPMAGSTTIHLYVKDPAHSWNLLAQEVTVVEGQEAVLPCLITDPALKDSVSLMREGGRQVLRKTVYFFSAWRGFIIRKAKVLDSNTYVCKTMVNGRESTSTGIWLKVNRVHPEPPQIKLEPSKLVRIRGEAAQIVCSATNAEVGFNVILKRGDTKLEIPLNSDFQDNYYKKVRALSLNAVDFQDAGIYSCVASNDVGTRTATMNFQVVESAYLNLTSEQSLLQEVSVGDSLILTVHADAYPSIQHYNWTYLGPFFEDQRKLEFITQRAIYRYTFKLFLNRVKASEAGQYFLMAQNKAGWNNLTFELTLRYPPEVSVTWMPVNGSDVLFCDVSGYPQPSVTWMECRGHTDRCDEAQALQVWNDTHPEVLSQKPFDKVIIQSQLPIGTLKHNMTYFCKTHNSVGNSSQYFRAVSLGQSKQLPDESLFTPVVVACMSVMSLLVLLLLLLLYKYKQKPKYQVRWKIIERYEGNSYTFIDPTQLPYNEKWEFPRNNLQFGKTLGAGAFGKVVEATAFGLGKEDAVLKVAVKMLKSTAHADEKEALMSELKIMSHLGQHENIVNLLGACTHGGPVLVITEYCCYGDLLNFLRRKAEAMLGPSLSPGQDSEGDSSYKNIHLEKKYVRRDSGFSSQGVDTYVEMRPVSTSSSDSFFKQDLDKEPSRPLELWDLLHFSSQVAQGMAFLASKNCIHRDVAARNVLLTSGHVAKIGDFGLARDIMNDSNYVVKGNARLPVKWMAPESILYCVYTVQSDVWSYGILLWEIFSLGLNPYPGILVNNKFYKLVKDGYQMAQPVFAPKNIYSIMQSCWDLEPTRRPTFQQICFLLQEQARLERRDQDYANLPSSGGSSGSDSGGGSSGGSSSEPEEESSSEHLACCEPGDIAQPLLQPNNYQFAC

[10] = system: CSF-1R; details: [^11C]CPPC autoradiography in AD tissues; cited from earlier work
[11] = target: T2, serotonin 5-HT3A receptor (Homo sapiens, UniProt P46098); experiment: Eurofins DiscoverX SAFETYscan CNS safety panel
T2 sequence (P46098 24-478): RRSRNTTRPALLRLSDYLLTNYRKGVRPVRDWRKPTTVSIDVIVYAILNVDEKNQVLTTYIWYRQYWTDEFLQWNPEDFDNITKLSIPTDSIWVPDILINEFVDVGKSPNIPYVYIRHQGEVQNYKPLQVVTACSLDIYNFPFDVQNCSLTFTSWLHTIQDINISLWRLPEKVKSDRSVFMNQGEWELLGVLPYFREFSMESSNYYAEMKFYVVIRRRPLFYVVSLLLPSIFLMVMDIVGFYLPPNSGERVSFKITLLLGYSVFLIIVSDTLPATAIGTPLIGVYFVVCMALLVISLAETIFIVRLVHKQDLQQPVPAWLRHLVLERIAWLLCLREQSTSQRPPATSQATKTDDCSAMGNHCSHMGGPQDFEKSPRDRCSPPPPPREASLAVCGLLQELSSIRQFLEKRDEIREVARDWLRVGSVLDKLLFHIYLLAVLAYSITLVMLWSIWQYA

[12] = target: vascular endothelial growth factor receptor 2 (Homo sapiens, UniProt P35968); experiment: Eurofins DiscoverX SAFETYscan CNS safety panel
Chain of vascular endothelial growth factor receptor 2 (P35968 20-1356): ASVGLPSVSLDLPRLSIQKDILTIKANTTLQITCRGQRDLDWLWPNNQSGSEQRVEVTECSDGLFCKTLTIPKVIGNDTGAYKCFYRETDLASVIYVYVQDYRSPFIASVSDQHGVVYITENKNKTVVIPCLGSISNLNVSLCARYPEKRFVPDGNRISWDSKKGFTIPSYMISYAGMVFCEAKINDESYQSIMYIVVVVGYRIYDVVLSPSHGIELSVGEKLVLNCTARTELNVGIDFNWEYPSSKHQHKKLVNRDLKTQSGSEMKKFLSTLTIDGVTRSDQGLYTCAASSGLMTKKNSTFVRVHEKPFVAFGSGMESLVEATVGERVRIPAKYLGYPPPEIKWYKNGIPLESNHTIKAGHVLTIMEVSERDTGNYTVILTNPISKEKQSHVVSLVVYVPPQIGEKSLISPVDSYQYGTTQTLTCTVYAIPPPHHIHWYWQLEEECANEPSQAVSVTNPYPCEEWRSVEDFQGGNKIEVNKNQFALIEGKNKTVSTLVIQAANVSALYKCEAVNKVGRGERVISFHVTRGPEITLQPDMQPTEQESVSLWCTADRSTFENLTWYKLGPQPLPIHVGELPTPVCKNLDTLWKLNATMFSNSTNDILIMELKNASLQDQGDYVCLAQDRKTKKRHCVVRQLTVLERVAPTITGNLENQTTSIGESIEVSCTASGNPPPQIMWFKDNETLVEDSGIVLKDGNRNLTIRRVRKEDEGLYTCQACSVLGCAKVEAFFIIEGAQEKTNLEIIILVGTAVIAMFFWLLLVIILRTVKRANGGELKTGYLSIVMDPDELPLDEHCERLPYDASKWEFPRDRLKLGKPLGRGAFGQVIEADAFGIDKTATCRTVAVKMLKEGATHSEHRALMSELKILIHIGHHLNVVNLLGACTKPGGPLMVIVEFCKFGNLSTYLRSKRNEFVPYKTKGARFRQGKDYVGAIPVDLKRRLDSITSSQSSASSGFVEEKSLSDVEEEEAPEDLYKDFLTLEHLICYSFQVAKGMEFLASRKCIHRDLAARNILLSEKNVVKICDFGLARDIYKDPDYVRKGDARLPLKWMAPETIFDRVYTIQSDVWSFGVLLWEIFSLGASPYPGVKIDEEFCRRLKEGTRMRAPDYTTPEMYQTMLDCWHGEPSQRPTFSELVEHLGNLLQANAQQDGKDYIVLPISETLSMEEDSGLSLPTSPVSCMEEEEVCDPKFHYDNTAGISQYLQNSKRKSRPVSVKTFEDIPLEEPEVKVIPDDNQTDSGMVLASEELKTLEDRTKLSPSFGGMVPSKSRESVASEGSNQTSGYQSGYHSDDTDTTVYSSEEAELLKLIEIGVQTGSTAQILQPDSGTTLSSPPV

[13] = target: T3, CSF-1R (Mus musculus, UniProt P09581); experiment: [^3H]CPPC autoradiography in i.p. LPS mouse spleen tissues; assay type: binding
T3 sequence (P09581 20-977): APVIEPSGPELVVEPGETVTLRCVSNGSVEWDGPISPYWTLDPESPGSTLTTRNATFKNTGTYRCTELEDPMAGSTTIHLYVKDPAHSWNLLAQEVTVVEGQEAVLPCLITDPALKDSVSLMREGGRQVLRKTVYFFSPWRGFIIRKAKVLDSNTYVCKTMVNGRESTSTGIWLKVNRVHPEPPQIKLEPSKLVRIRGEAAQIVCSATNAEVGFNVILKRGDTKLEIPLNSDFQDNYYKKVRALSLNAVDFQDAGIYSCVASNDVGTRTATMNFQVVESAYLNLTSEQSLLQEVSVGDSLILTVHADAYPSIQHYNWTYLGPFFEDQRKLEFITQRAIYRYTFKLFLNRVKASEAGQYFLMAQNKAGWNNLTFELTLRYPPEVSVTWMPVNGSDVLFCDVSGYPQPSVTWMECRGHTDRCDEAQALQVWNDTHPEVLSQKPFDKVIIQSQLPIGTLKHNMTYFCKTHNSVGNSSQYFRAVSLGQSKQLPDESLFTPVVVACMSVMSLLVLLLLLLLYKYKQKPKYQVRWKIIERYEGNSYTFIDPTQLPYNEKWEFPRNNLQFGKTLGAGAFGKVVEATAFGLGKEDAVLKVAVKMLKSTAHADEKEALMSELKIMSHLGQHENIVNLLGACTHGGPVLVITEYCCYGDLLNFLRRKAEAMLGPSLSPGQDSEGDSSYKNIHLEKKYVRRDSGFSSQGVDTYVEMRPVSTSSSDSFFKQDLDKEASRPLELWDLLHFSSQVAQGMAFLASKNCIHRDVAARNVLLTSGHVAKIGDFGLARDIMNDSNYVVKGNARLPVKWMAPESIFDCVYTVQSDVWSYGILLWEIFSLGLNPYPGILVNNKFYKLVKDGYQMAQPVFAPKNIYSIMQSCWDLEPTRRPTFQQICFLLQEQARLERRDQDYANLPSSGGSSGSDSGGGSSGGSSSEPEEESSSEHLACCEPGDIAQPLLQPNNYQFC

[14] = target: α4β2 nicotinic acetylcholine receptor (Homo sapiens, UniProt P17787+P43681); experiment: Eurofins DiscoverX SAFETYscan CNS safety panel
Chain of α4β2 nicotinic acetylcholine receptor (P43681 29-627 limits assumed): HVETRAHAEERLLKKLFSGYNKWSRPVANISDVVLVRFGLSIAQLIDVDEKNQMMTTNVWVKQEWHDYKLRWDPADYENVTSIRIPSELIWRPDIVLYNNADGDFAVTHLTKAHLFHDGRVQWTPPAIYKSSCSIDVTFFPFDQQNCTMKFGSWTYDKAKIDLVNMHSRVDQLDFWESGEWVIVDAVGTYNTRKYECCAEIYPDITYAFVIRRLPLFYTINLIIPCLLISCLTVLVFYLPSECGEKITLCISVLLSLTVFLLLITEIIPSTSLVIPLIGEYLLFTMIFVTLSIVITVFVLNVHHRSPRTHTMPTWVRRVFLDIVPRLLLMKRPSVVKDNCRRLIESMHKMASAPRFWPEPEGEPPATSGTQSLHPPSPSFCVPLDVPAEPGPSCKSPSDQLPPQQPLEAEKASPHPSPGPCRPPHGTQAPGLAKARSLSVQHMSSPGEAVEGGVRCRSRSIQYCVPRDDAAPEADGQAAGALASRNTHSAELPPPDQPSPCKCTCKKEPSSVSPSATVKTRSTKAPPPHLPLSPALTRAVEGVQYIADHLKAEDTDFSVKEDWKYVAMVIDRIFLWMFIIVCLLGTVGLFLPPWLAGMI
Chain of α4β2 nicotinic acetylcholine receptor (P17787 26-502): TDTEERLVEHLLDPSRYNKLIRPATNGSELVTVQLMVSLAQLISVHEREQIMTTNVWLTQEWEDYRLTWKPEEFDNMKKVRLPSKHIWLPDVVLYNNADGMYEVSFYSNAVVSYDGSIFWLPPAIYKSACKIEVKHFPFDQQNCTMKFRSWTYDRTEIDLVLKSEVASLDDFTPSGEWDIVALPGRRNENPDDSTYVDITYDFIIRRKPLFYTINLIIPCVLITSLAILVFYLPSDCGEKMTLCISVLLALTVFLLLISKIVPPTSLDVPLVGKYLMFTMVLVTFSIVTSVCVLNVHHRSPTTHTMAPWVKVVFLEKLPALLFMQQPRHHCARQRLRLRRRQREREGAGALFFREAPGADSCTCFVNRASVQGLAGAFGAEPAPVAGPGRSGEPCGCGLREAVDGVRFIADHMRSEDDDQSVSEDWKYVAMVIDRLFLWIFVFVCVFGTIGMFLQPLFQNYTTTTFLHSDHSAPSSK

[15] = target: insulin receptor (Homo sapiens, UniProt P06213); experiment: Eurofins DiscoverX SAFETYscan CNS safety panel
Chain of insulin receptor (P06213 28-1382): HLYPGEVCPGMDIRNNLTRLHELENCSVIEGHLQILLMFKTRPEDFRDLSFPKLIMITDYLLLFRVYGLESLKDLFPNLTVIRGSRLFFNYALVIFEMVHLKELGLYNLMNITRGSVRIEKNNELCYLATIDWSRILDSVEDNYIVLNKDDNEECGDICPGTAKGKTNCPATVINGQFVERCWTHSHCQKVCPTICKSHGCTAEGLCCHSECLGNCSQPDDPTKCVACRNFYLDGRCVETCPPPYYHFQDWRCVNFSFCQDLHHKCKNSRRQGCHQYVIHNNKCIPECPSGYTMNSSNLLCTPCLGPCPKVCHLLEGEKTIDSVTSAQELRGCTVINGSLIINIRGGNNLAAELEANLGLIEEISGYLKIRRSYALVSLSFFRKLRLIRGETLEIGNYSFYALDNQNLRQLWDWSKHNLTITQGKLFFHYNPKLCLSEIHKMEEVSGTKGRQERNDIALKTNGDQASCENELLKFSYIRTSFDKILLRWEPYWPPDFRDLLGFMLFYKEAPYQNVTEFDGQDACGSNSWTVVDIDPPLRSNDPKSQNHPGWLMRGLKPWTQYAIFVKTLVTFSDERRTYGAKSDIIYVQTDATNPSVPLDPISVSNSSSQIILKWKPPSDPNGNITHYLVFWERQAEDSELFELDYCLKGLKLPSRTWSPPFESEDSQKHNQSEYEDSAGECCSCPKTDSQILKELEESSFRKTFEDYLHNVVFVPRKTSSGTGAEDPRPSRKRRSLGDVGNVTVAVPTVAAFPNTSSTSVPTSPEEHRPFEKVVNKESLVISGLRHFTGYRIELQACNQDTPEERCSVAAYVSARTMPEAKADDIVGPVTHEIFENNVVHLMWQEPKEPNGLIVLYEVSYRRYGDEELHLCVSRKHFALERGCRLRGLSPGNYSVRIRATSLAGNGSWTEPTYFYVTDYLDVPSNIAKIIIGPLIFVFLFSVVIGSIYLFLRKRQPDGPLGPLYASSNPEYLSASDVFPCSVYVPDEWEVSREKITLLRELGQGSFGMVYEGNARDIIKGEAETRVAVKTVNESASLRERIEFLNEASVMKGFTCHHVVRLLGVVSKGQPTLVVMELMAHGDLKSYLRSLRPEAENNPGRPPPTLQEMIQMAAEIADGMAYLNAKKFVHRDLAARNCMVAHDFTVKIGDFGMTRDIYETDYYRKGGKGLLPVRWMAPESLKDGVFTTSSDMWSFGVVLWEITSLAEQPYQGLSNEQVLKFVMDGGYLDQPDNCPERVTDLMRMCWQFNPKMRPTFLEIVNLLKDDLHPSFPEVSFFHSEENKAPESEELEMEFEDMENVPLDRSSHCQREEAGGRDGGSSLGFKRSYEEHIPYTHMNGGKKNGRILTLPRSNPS

[16] = system: c-kit; details: cited from earlier work
[17] = system: CSF-1R; details: cited from earlier work
[18] = oral administration; non-human primates; cited from earlier work
[19] = Storage stability of [^3H]CPPC; assay type: physicochemical; details: stored at −20 °C in ethanol; over the first 6 months
How it was run: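 Tritiated test compound (80 Ci/mmol; 1 mCi/mL stock) was stored in ethanol at −20 °C. Decomposition was measured at 2, 4 and 6 months.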

[20] = target: T3, CSF-1R; experiment: [^3H]CPPC autoradiography in GBM mouse model brain tissue; assay type: binding; details: mouse GBM brain sections; 18 nM [^3H]CPPC; defined using unlabeled 10 μM CPPC
How it was run: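 Male-unspecified mice received a unilateral intrastriatal injection of 2.5e6 […] cells. Tumour-bearing mice were selected by MRI on day 10 and killed 9 days later. Brains were fresh-frozen and cut at 10 μm. Sections were incubated with tritiated test compound in 100% FBS for 2 h at room temperature. Non-specific binding used 10 μM unlabeled compound. Sections were washed in 0.5% BSA at 4 °C, then water at 4 °C, exposed to a phosphor screen for 5 days and analysed by ROI.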

[21] = system: CSF-1R; experiment: No-Wash Assay with [^3H]CPPC in LPS-treated spleen and LPS injected brains; assay type: binding; details: LPS-treated spleen, 7-day and 30-day post LPS injected brains
[22] = target: T4, TSPO (Mus musculus, UniProt P50637); experiment: [^3H]PBR28 autoradiography in i.p. LPS mouse spleen tissues; assay type: binding
How it was run: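 C57bl/6 male mice, 10 weeks old, received LPS 1 mg/kg i.p. in saline for 3 or 4 consecutive days and were killed on day 5 or 6. Spleens were slow-frozen on dry ice and sectioned. Sections were incubated with ascending concentrations of tritiated TSPO radioligand in 100% FBS for 2 h at room temperature, then washed. […] Bmax and Kd came from non-linear regression of phosphor-screen ROI data.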

[23] = system: TSPO; experiment: No-Wash Assay with [^3H]PBR28 in LPS-treated spleen and LPS injected brains; assay type: binding; details: LPS-treated spleen, 7-day and 30-day post LPS injected brains
[24] = target: TSPO (Rattus norvegicus, UniProt P16257); experiment: [^3H]PBR28 autoradiography in intrastriatal LPS rat brain tissues; assay type: binding
[25] = target: T4, TSPO; experiment: [^3H]PBR28 autoradiography in GBM mouse model brain tissue; assay type: binding
How it was run: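 Mice received an intrastriatal injection of 2.5e6 […] cells and were killed 19 days later. Fresh-frozen brain sections were incubated with 3 nM tritiated TSPO radioligand (total binding) and read by phosphor-screen autoradiography. Adjacent sections were immunostained for IBA-1. Tumour was located by anti-luciferase staining.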

[26] = ipsilateral hemisphere of 30-day LPS rat brain, [^3H]CPPC 3 nM
[27] = [^3H]CPPC saturation in i.p. LPS mouse spleen
[28] = 7-day post-LPS injection rat brain, [^3H]CPPC 3.5 nM, mean ± sd
[29] = [^3H]PBR28 saturation in i.p. LPS mouse spleen
[30] = rats sacrificed 30-days post-surgery

## CN1CCN(c2ccc(NC(=O)c3ccc(C#N)o3)c(N3CCCCC3)c2)CC1 [CPPC, 5-cyano-N-(4-(4-methylpiperazin-1-yl)-2-(piperidin-1-yl)phenyl)furan-2-carboxamide]
[1]
  concentration of off-target binding: less than 0.1 μM
[2]
  pIC50: 5.19
[3]
  concentration of off-target binding: less than 0.1 μM
[4]
  concentration of off-target binding: less than 0.1 μM
[5]
  concentration of off-target binding: less than 0.1 μM
[6]
  pIC50: 7.66
[7]
  kinase targets with off-target binding: 204 of 403
[8]
  concentration of off-target binding: less than 0.1 μM
[9]; 10 μM unlabeled CPPC, LPS rodent brain tissue
  displacement of [^3H]CPPC binding: up to 50%
[9]; 7-day post-LPS rat brain, 10 μM unlabeled CPPC, [^3H]CPPC 3.5 nM
  % inhibition of [^3H]CPPC binding (signal-to-noise): 49.9 ± 2.9%
[9]; [26]
  inhibition of [^3H]CPPC binding: 60%
[10]
  ratio of total baseline binding to the inhibited condition: 1.7–2.7
[11]
  pIC50: 5.23
[12]
  pIC50: 7.13
[13]
  pIC50: 8.03
[13]; CPPC concentration curve vs [^3H]CPPC in i.p. LPS spleen
  hillslope (nH): 0.46
[13]; i.p. LPS mouse spleen (n = 6), 10 μM competitor, [^3H]CPPC 3 nM
  inhibition of [^3H]CPPC binding: 85% and > 80%
[14]
  pIC50: 5.31
[15]
  pIC50: 7.15

## FC(F)(F)c1ccc(CNc2ccc(Cc3c[nH]c4ncc(Cl)cc34)cn2)cn1 [PLX3397, 5-((5-chloro-1H-pyrrolo[2,3-b]pyridin-3-yl)methyl)-N-((6-(trifluoromethyl)pyridin-3-yl)methyl)pyridin-2-amine]
[16]
  affinity for c-kit: 20 nM
[17]
  affinity for CSF-1R: 10 nM
[9]; [26]
  inhibition of [^3H]CPPC binding: 15%
[18]
  presence in cerebrospinal fluid: observed in cerebrospinal fluid, albeit at low concentrations

## CN1CCN(c2ccc(NC(=O)c3ccc(C#N)o3)c(N3CCCCC3)c2)CC1 [[^3H]CPPC, [^3H] 5-cyano-N-(4-(4-methylpiperazin-1-yl)-2-(piperidin-1-yl)phenyl)furan-2-carboxamide]
[13]; [27]
  pKd: 8.37

## [3H]C([3H])([3H])N1CCN(c2ccc(NC(=O)c3ccc(C#N)o3)c(N3CCCCC3)c2)CC1 [[^3H]CPPC, [^3H] 5-cyano-N-(4-(4-methylpiperazin-1-yl)-2-(piperidin-1-yl)phenyl)furan-2-carboxamide]
[19]
  rate of decomposition: less than 3%
[9]; [28]
  [^3H]CPPC binding, contralateral hemisphere: 17.9 ± 1.1 nCi/mg
  [^3H]CPPC binding, ipsilateral hemisphere: 18.9 ± 1.7 nCi/mg
[9]; 30-day LPS rat brain sections, radioligand concentration up to 40 nM
  saturability of [^3H]CPPC binding: failed to saturate
[9]; [26]
  total binding of [^3H]CPPC: 15 nCi/mg
[20]
  specific signal of [^3H]CPPC: ~ 60%
[21]
  specific binding under No-Wash Assay conditions: lack of specific binding
[13]; [27]
  Bmax: 1339 fmol/mg tissue
[13]; i.p. LPS mouse spleen, [^3H]CPPC 3 nM
  baseline radioligand binding of [^3H]CPPC: 100 nCi/mg

## COc1ccccc1CN(C(C)=O)c1cnccc1Oc1ccccc1 [[^3H]PBR28]
[22]; [29]
  Bmax: 14771 fmol/mg tissue
  pKd: 8.62
[22]; defined using unlabeled 10 μM FEPPA, i.p. LPS mouse spleen
  specific binding: 99 ± 0.03%
[23]
  specific binding under No-Wash Assay conditions: > 60%
[24]; [^3H]PBR28 saturation, ipsilateral hemisphere of 30-day LPS rat brain
  Bmax: 620.7 fmol/mg
[24]; rats sacrificed 7-days post-surgery
  [^3H]PBR28 specific binding, contralateral hemisphere: 29.0 ± 3.1 nCi/mg
[24]; rats sacrificed 7-days post-surgery, mean ± sd
  [^3H]PBR28 specific binding, ipsilateral hemisphere: 83.5 ± 48.9 nCi/mg
[24]; [30]
  [^3H]PBR28 specific binding, contralateral hemisphere: 14.0 ± 2.36 nCi/mg
  [^3H]PBR28 specific binding, ipsilateral hemisphere: 36.2 ± 4.07 nCi/mg
[25]; areas of decreased immunostaining for inflammatory cells
  [^3H]PBR28 binding density: 620 MDC/mm^2
[25]; region of the tumor and immediately proximal areas
  relative target density ([^3H]PBR28 specific signal): 250500 MDC/mm^2
